Paper PMC4969713 (Journal of Alzheimer's Disease, 2016)
Values joined by “and” are separate entries in the source; they are usually repeats but may differ in a detail not shown here. Identical values can stand only once. Counter-ions that a name gives are not always drawn. Like-named read-outs stand apart in the source and are kept apart here.

Assays:
hKvLQT1-hminK (IKs) = hKvLQT1-hminK (IKs) (Homo sapiens, UniProt P51787); experiment: Cardiac channel inhibition, IKs; type: cell-based
muscarinic M2 receptor = muscarinic M2 receptor (Homo sapiens, UniProt P08172); experiment: Target panel binding, muscarinic M2
muscarinic M2 receptor, sequence (P08172 whole entry): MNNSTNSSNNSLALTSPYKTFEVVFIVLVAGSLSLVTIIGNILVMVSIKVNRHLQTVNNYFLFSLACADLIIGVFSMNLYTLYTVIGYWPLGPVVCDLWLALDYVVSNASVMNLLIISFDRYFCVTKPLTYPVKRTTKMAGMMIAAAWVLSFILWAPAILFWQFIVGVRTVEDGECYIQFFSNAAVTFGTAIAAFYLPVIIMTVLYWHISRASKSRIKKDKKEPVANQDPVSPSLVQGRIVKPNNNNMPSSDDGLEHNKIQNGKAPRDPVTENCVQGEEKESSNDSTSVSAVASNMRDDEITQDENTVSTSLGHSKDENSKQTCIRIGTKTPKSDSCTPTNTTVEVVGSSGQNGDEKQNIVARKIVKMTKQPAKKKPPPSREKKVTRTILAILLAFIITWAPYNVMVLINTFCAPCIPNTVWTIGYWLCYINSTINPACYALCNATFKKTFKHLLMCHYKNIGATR

CYP1A2 = CYP1A2 (Homo sapiens, UniProt P05177); experiment: Metabolism by recombinant CYP1A2; type: in vitro ADME
CYP1A2, sequence (P05177 whole entry): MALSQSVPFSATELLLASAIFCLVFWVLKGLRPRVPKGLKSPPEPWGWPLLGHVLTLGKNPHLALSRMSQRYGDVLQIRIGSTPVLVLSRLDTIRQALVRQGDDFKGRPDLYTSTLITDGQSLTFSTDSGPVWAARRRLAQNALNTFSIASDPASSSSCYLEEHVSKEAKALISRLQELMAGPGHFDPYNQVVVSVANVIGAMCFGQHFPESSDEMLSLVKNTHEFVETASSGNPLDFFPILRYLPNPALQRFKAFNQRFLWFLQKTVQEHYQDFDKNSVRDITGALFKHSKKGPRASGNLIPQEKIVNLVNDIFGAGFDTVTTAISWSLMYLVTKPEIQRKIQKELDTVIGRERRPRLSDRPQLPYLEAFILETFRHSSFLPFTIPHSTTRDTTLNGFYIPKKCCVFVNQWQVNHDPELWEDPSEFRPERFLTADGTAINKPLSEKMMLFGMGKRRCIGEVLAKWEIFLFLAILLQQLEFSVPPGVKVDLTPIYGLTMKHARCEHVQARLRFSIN

Pharmacokinetics in dogs = type: in vivo, dogs (Beagle); settings: for Cmax / Tmax / half-life / AUC: Beagle, dog, blood
[1] = Pharmacokinetics in Wistar rats, IV/IP/PO; type: in vivo; settings: for Fabs: based on AUC0 ⟶240; for Cmax / Tmax / half-life / k el / AUC: Wistar, rat, plasma, 5 mg/kg
[2] = Pharmacokinetics in Rhesus monkeys; type: in vivo; settings: for AUC / Cmax / k el / half-life: rhesus monkey, in vivo; for k el: Kel
dopamine transporter = dopamine transporter (Homo sapiens, UniProt Q01959); experiment: Target panel binding, dopamine transporter
dopamine transporter, sequence (Q01959 whole entry): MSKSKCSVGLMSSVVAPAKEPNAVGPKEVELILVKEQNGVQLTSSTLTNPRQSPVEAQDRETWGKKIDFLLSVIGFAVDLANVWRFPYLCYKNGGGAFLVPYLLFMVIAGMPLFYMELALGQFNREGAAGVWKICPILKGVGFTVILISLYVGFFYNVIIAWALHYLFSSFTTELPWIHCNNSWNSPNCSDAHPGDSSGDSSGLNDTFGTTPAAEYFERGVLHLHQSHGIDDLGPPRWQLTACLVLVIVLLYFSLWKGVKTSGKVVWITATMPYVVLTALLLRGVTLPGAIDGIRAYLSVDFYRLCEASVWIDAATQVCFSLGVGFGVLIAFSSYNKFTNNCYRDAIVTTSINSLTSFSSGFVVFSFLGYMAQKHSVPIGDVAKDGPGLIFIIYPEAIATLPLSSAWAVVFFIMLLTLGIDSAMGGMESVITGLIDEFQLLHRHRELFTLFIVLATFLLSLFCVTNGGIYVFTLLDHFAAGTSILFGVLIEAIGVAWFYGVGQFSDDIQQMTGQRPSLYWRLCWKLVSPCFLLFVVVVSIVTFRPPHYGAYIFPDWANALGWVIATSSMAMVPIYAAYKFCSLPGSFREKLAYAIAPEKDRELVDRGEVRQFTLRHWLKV

Adrenergic α1D = Adrenergic α1D (Homo sapiens, UniProt P25100); experiment: Radioligand competition, adrenergic α1D; type: binding
Adrenergic α1D, sequence (P25100 whole entry): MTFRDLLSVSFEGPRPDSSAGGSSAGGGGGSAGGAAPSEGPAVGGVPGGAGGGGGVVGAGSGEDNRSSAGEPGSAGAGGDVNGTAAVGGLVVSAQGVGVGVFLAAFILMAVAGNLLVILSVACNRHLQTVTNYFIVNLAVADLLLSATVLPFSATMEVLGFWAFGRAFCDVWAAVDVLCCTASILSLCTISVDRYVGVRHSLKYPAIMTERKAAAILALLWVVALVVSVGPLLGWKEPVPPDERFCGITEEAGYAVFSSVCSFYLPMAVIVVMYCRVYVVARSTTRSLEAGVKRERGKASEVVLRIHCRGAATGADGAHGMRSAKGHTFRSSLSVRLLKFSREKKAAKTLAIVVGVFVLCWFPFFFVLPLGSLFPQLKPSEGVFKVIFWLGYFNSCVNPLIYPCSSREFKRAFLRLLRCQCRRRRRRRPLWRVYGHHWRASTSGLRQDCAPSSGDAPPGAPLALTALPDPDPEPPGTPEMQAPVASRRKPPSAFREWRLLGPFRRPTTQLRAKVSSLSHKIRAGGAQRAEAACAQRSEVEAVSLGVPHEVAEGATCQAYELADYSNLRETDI

5-HT7 receptor = 5-HT7 receptor (Homo sapiens, UniProt P34969); settings: Table 2; cited from earlier work
5-HT7 receptor, sequence (P34969 whole entry): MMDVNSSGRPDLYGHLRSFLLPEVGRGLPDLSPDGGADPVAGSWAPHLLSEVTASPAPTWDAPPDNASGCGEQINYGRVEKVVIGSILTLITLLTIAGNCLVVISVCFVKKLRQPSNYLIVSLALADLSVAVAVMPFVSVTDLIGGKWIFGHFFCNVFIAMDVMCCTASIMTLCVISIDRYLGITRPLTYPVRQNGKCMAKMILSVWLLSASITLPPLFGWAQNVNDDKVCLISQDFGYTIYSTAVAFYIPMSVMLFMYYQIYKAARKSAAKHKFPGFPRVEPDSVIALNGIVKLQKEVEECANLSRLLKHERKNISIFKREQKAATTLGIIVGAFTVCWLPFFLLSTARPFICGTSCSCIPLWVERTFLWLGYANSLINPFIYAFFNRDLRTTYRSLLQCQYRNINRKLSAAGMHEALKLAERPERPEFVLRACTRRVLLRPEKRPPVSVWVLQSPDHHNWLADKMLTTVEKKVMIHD

sigma 1 receptor = sigma 1 receptor (Homo sapiens, UniProt Q99720); experiment: Target panel binding, sigma 1
sigma 1 receptor, sequence (Q99720 whole entry, species assumed): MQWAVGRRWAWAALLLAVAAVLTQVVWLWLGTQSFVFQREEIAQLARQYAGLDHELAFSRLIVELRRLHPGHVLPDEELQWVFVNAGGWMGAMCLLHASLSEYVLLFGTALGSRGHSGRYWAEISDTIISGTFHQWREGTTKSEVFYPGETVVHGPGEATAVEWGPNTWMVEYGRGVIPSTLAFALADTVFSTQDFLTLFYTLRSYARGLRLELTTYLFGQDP

[3] = system: Salmonella typhimurium strains: TA98, TA1535, and TA1537; experiment: Ames MPF test; type: cell-based; settings: AVN-101 highest concentration 50μM
Summary of the method: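 Run per kit manual in the Ames MPF fluctuation format with histidine-dependent strains TA98, TA1535 and TA1537. Test compound reached a highest concentration of 50 μM. Strain-specific positive controls: 4-nitro-o-phenylenediamine 15 μg/mL (TA98), sodium azide 2 μg/mL (TA1535), 9-aminoacridine 50 μg/mL (TA1537). Reverse mutation rate recorded.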

femur bone marrow cells = experiment: Chromosomal aberrations in femur bone marrow cells; type: in vivo, mice
Summary of the method: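 Mice 8–12 weeks old, male and female, were dosed orally with test compound or cyclophosphamide 20 mg/kg. Schedule was single dose with kill at 24 h, or qd for 5 days with kill 6 h after the last dose. Colchicine 4 mg/kg was given orally 2.5 h before decapitation. Femur marrow was put into 0.55% KCl at 37°C for 15 min, then spun. Scoring covered 100 metaphases per animal (500 per group), expressed as % aberrant cells.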

[4] = iv, 2 mg/kg, monkey 34887, IV 2 mg/kg
[5] = iv, 2 mg/kg, monkey 35188, IV 2 mg/kg
[6] = po, 10 mg/kg, Mean, PO 10 mg/kg
[7] = po, 10 mg/kg, monkey 34920, PO 10 mg/kg
[8] = po, 10 mg/kg, monkey 35189, PO 10 mg/kg
[9] = 1 mg/kg PO qd for 5 days, females
[10] = 1 mg/kg PO qd for 5 days, males

hKvLQT1-hminK (IKs), sequence (P51787 whole entry): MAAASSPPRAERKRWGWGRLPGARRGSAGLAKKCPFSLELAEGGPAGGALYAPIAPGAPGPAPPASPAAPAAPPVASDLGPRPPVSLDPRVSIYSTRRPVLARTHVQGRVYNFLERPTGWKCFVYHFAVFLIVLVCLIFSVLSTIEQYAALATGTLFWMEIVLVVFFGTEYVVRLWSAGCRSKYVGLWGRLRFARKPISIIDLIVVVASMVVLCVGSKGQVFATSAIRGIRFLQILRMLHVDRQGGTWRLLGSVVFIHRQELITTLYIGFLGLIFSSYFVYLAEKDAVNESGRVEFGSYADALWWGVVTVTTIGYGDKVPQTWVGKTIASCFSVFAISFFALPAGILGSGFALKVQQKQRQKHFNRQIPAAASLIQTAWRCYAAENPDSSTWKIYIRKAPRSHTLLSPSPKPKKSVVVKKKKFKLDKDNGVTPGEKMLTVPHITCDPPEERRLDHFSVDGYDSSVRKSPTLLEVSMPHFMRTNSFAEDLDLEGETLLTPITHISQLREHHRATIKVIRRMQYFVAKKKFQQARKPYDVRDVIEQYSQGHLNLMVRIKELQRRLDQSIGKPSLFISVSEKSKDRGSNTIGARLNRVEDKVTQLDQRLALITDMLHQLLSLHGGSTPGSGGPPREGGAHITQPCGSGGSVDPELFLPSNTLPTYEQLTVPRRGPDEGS

With `Cc1ccc2c(c1)c1c(n2CCc2ccccc2)CCN(C)C1` [AVN-101, 2,8-dimethyl-5-penethyl-2,3,4,5-tetra-hydro-1h-pyrido[[4,3-B]]indole hydrochloride] the IC50 (hKvLQT1-hminK (IKs)) was 22500 nM, the inhibition at 31.6 µM (hKvLQT1-hminK (IKs); read-out: % Inhibition at 31.6μM) was 55% and the binding (muscarinic M2 receptor) was “does not bind”. For the same compound, the remaining at 0.5 h, 2 µM (CYP1A2) was 46%, the Blood plasma concentration (Dogs (beagles); 0.05 mg/kg IV infusion) was 140 nM and 140 ± 20 nM and the “femoral SBP, down” value (Dogs (beagles); 0.5 mg/kg) was 13%. The Blood plasma concentration (Dogs (beagles); 0.5 mg/kg IV infusion) was 990 nM and 990 ± 40 nM, the “femoral SBP, down” value (Dogs (beagles); 0.5 mg/kg, p < 0.05) was 17 mm Hg and the “femoral SBP, down” value (Dogs (beagles); 2 mg/kg) was 16%. The Blood plasma concentration (Dogs (beagles); 2 mg/kg IV infusion) was 3280 nM and 3280 ± 300 nM, the “shortening of QT” value (Dogs (beagles); 2.0 mg/kg, at 30 min) was 15% and the “shortening of QTcV” value (Dogs (beagles); 2.0 mg/kg, at 30 min) was 8%. The “femoral SBP, down” value (Dogs (beagles); 2 mg/kg, p < 0.05) was 21 mm Hg, the “HR, up” value (Dogs (beagles); 10 mg/kg) was 164% and the “aortic DBP, down” value (Dogs (beagles); 10 mg/kg) was 13%. The “femoral BF, up” value (Dogs (beagles); 10 mg/kg) was 27%, the “femoral DBP, down” value (Dogs (beagles); 10 mg/kg) was 17% and the “femoral SBP, down” value (Dogs (beagles); 10 mg/kg) was 11%. For the same compound, the “left ventricular DBP, down” value (Dogs (beagles); 10 mg/kg) was 40%, the “reduction in QT” value (Dogs (beagles); 10.0 mg/kg) was 30% and the “reduction in QTcV” value (Dogs (beagles); 10.0 mg/kg) was 13%. For the same compound, the Blood plasma concentration (Dogs (beagles); 10 mg/kg IV infusion) was 11100 nM and 11100 ± 2150 nM, the “HR, up” value (Dogs (beagles); 10 mg/kg, p < 0.001) was 118 bpm and the “aortic DBP, down” value (Dogs (beagles); 10 mg/kg, p < 0.05) was 9 mmHg. For the same compound, the “femoral BF, up” value (Dogs (beagles); 10 mg/kg, p < 0.05) was 35 mL/min, the “femoral DBP, down” value (Dogs (beagles); 10 mg/kg, p < 0.05) was 12 mm Hg and the “left ventricular DBP, down” value (Dogs (beagles); 10 mg/kg, p < 0.05) was 2 mmHg. The “femoral SBP, down” value (Dogs (beagles); 10 mg/kg, p > 0.05) was 15 mm Hg, the Fabs (Pharmacokinetics in dogs; AVN-101 PO 10 mg/kg vs IV 2 mg/kg) was 4.6% and the Cmax (Pharmacokinetics in dogs; iv, 1 mg/kg) was 13.7 ng/mL. For the same compound, the Tmax (Pharmacokinetics in dogs; iv, 1 mg/kg) was 0.0167 h, the half-life (Pharmacokinetics in dogs; iv, 1 mg/kg) was 0.348 h and the AUC (Pharmacokinetics in dogs; iv, 2 mg/kg) was 498 ng·h/mL. It also gave a Cmax (Pharmacokinetics in dogs; iv, 2 mg/kg) of 3740 ng/mL, a Tmax (Pharmacokinetics in dogs; iv, 2 mg/kg) of 0.0167 h and a half-life (Pharmacokinetics in dogs; iv, 2 mg/kg) of 0.497 h. For the same compound, the AUC (Pharmacokinetics in dogs; po, 5 mg/kg) was 31.6 ng·h/mL, the Cmax (Pharmacokinetics in dogs; po, 5 mg/kg) was 9.1 ng/mL and the Tmax (Pharmacokinetics in dogs; po, 5 mg/kg) was 4 h. The AUC (Pharmacokinetics in dogs; po, 10 mg/kg) was 114 ng·h/mL, the Cmax (Pharmacokinetics in dogs; po, 10 mg/kg) was 23 ng/mL and the Tmax (Pharmacokinetics in dogs; po, 10 mg/kg) was 1 h. For the same compound, the half-life (Pharmacokinetics in dogs; po, 10 mg/kg) was 6.1 h, the Fabs ([1]; IP 5 mg/kg) was 26.3% and the Fabs ([1]; PO 5 mg/kg) was 8.5%. The Cmax ([1]; ip) was 278 ng/mL, the Tmax ([1]; ip) was 5 min and the half-life ([1]; ip) was 2.94 h. For the same compound, the k el ([1]; ip) was 6.5e-05 s⁻¹, the AUC ([1]; ip, AUC0 ⟶240, IP 5 mg/kg) was 1900 ng·h/mL and the AUC ([1]; ip, AUC0 ⟶∞, IP 5 mg/kg) was 2830 ng·h/mL. For the same compound, the Cmax ([1]; iv) was 847 ng/mL, the Tmax ([1]; iv) was 5 min and the half-life ([1]; iv) was 0.958 h. For the same compound, the k el ([1]; iv) was 0.000202 s⁻¹, the AUC ([1]; iv, AUC0 ⟶240, IV 5 mg/kg) was 721 ng·h/mL and the AUC ([1]; iv, AUC0 ⟶∞, IV 5 mg/kg) was 7530 ng·h/mL. It also gave a Cmax ([1]; po) of 50 ng/mL, a Tmax ([1]; po) of 5 min and a half-life ([1]; po) of 1.95 h. For the same compound, the k el ([1]; po) was 9.83e-05 s⁻¹, the AUC ([1]; po, AUC0 ⟶240, PO 5 mg/kg) was 614 ng·h/mL and the AUC ([1]; po, AUC0 ⟶∞, PO 5 mg/kg) was 810 ng·h/mL. The Fabs ([2]; PO 10 mg/kg vs IV 2 mg/kg, mean) was 15.3%, the AUC ([2]; iv, 2 mg/kg, AUC0 ⟶t, Mean, IV 2 mg/kg) was 426 ng·h/mL and the AUC ([2]; iv, 2 mg/kg, AUC0 ⟶t, monkey 34887, IV 2 mg/kg) was 356 ng·h/mL. It also gave an AUC ([2]; iv, 2 mg/kg, AUC0 ⟶t, monkey 35188, IV 2 mg/kg) of 496 ng·h/mL, an AUC ([2]; iv, 2 mg/kg, AUC0 ⟶∞, Mean, IV 2 mg/kg) of 792 ng·h/mL and an AUC ([2]; iv, 2 mg/kg, AUC0 ⟶∞, monkey 34887, IV 2 mg/kg) of 388 ng·h/mL. For the same compound, the AUC ([2]; iv, 2 mg/kg, AUC0 ⟶∞, monkey 35188, IV 2 mg/kg) was 1200 ng·h/mL, the Cmax ([2]; iv, 2 mg/kg, Mean, IV 2 mg/kg) was 324 ng/mL and the Cmax [2, 4] was 304 ng/mL. The Cmax [2, 5] was 345 ng/mL, the k el ([2]; iv, 2 mg/kg, Mean, IV 2 mg/kg) was 0.000208 s⁻¹ and the k el [2, 4] was 0.000347 s⁻¹. It also gave a k el [2, 5] of 7.17e-05 s⁻¹, a half-life ([2]; iv, 2 mg/kg, T1/2, Mean, IV 2 mg/kg) of 1.63 h and a half-life ([2]; iv, 2 mg/kg, T1/2, monkey 34887, IV 2 mg/kg) of 0.55 h. It also gave a half-life ([2]; iv, 2 mg/kg, T1/2, monkey 35188, IV 2 mg/kg) of 2.7 h, an AUC ([2]; po, 10 mg/kg, AUC0 ⟶t, Mean, PO 10 mg/kg) of 360 ng·h/mL and an AUC ([2]; po, 10 mg/kg, AUC0 ⟶t, monkey 34920, PO 10 mg/kg) of 321 ng·h/mL. For the same compound, the AUC ([2]; po, 10 mg/kg, AUC0 ⟶t, monkey 35189, PO 10 mg/kg) was 398 ng·h/mL, the AUC ([2]; po, 10 mg/kg, AUC0 ⟶∞, Mean, PO 10 mg/kg) was 606 ng·h/mL and the AUC ([2]; po, 10 mg/kg, AUC0 ⟶∞, monkey 34920, PO 10 mg/kg) was 637 ng·h/mL. It also gave an AUC ([2]; po, 10 mg/kg, AUC0 ⟶∞, monkey 35189, PO 10 mg/kg) of 575 ng·h/mL, a Cmax [2, 6] of 66 ng/mL and a Cmax [2, 7] of 53 ng/mL. The Cmax [2, 8] was 79 ng/mL, the k el [2, 6] was 3.67e-05 s⁻¹ and the k el [2, 7] was 2.67e-05 s⁻¹. It also gave a k el [2, 8] of 4.5e-05 s⁻¹, a half-life ([2]; po, 10 mg/kg, T1/2, Mean, PO 10 mg/kg) of 5.77 h and a half-life ([2]; po, 10 mg/kg, T1/2, monkey 34920, PO 10 mg/kg) of 7.3 h. The half-life ([2]; po, 10 mg/kg, T1/2, monkey 35189, PO 10 mg/kg) was 4.25 h, the binding (dopamine transporter) was “does not bind” and the Ki (Adrenergic α1D) was 30.2 nM. For the same compound, the Ki (5-HT7 receptor) was 0.153 nM, the binding (sigma 1 receptor) was “does not bind” and the “mutagenicity (reverse mutation rate)” value [3] was “produced no mutagenesis”. The “Cells with multiple aberrations” value (femur bone marrow cells; [9]) was 0%, the “Total altered metaphases (%)” value (femur bone marrow cells; [9]) was 0.8 ± 0.4% and the “cells with aberration, Double fragment” value (femur bone marrow cells; [9]) was 0%. The “cells with aberration, Single fragment” value (femur bone marrow cells; [9]) was 0.8%, the “cells with aberration, exchanges” value (femur bone marrow cells; [9]) was 0% and the “cells with aberration, gaps” value (femur bone marrow cells; [9]) was 0%. The “Cells with multiple aberrations” value (femur bone marrow cells; [10]) was 0%, the “Total altered metaphases (%)” value (femur bone marrow cells; [10]) was 1.4 ± 0.5% and the “cells with aberration, Double fragment” value (femur bone marrow cells; [10]) was 0%. The “cells with aberration, Single fragment” value (femur bone marrow cells; [10]) was 1.2%, the “cells with aberration, exchanges” value (femur bone marrow cells; [10]) was 0% and the “cells with aberration, gaps” value (femur bone marrow cells; [10]) was 0.2%. For the same compound, the “Cells with multiple aberrations” value (femur bone marrow cells; 1 mg/kg PO single dose, males) was 0%, the “Total altered metaphases (%)” value (femur bone marrow cells; 1 mg/kg PO single dose, males) was 1.2 ± 0.5% and the “cells with aberration, Double fragment” value (femur bone marrow cells; 1 mg/kg PO single dose, males) was 0%. The “cells with aberration, Single fragment” value (femur bone marrow cells; 1 mg/kg PO single dose, males) was 1.2%, the “cells with aberration, exchanges” value (femur bone marrow cells; 1 mg/kg PO single dose, males) was 0% and the “cells with aberration, gaps” value (femur bone marrow cells; 1 mg/kg PO single dose, males) was 0%. For the same compound, the “Cells with multiple aberrations” value (femur bone marrow cells; 20 mg/kg PO single dose, males) was 0%, the “Total altered metaphases (%)” value (femur bone marrow cells; 20 mg/kg PO single dose, males) was 1.6 ± 0.6% and the “cells with aberration, Double fragment” value (femur bone marrow cells; 20 mg/kg PO single dose, males) was 0%. For the same compound, the “cells with aberration, Single fragment” value (femur bone marrow cells; 20 mg/kg PO single dose, males) was 0.6%, the “cells with aberration, exchanges” value (femur bone marrow cells; 20 mg/kg PO single dose, males) was 0% and the “cells with aberration, gaps” value (femur bone marrow cells; 20 mg/kg PO single dose, males) was 1.0%.
